Experimental data as given in ChEMBL document CHEMBL1123462, “Indolo[2,1-c][1,4]benzodiazepines: a new class of antiallergic agents” (J Med Chem, 1986).

Tests used:
[1] = tested on: Rattus norvegicus; experiment: Compound was tested for the inhibition of rat passive cutaneous anaphylaxis (PCA) at 10 mg/kg dose ip; type: functional; conditions: route intraperitoneal
[2] = tested on: Cavia porcellus; experiment: Compound was tested for the inhibition of guinea pig active lung anaphylaxis (ALA) at 0.001 mg/kg iv; type: functional
Procedure, shortened: (§1)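 Guinea pigs were sensitized with egg albumin 1 mg sc plus Bordetella pertussis vaccine adjuvant. Two weeks later: pentobarbital 65 mg/kg ip, then trachea, jugular vein and carotid cannulated. Drug given iv before an iv egg albumin challenge (0.5 mg/kg). Airway resistance (bronchoconstriction) and arterial pressure monitored. %inhibition given as mean ± SE; ED50 iv with 95% confidence limits.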

[3] = tested on: Rattus norvegicus; experiment: Compound was tested for percent inhibition, at 3.3 mg/kg administered intraperitoneally against serotonin by Dunnett's test; type: functional; conditions: ip, route intraperitoneal
Procedure, shortened: (§2)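 Male Sprague-Dawley rats were given 0.05 mL of high-titer IgE rat anti-ovalbumin antiserum intradermally. 24 h later: iv ovalbumin plus Evans Blue in saline, with simultaneous intradermal serotonin and histamine. Drug given ip 1 h before antigen. At 30 min, skin was reflected and wheal size and colour scored against a chart. %inhibition = (1 − mean treated/mean control score)×100. Dunnett's test, p ≤ 0.05.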

[4] = tested on: Cavia porcellus; experiment: Inhibition of guinea pig ALA at a dose of 1 mg/kg 1 hr after postdosing intraperitoneally; type: functional; conditions: ip, route intraperitoneal
Procedure, shortened: (§3)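 Guinea pigs were sensitized with egg albumin 1 mg sc plus pertussis vaccine adjuvant. Two weeks later they were anesthetized (pentobarbital 65 mg/kg ip) and cannulated. Drug was given ip or orally at 1 mg/kg. Challenge with egg albumin 0.5 mg/kg iv at 1, 7, 8 or 24 h post-dose, with bronchoconstriction measured. %inhibition given as mean ± SD.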

[5] = tested on: Cavia porcellus; experiment: Compound was tested for the inhibition of guinea pig active lung anaphylaxis (ALA) administered intravenously; type: functional; conditions: iv; procedure, shortened: as §1
[6] = tested on: Rattus norvegicus; experiment: Compound was tested for percent inhibition, at 3.3 mg/kg administered intraperitoneally against rat passive cutaneous anaphylaxis by Dunnett's test; type: functional; conditions: ip, route intraperitoneal; procedure, shortened: as §2
[7] = tested on: Rattus norvegicus; experiment: Compound was tested for percent inhibition, at 0.37 mg/kg administered intraperitoneally against histamine; type: functional; conditions: ip, route intraperitoneal; procedure, shortened: as §2
[8] = tested on: Cavia porcellus; experiment: Inhibition of guinea pig ALA at a dose of 1 mg/kg 24 hr after postdosing intraperitoneally; type: functional; conditions: ip, route intraperitoneal; procedure, shortened: as §3
[9] = tested on: Rattus norvegicus; experiment: Compound was tested for percent inhibition, at 3.3 mg/kg administered intraperitoneally against histamine by Dunnett's test; type: functional; conditions: ip, route intraperitoneal; procedure, shortened: as §2
[10] = tested on: Rattus norvegicus; experiment: Compound was tested for percent inhibition, at 0.37 mg/kg administered intraperitoneally against serotonin by Dunnett's test; type: functional; conditions: ip, route intraperitoneal; procedure, shortened: as §2
[11] = tested on: Cavia porcellus; experiment: Inhibition of guinea pig ALA at a dose of 1 mg/kg 24 hr after postdosing orally; type: functional; conditions: route oral; procedure, shortened: as §3
[12] = tested on: Cavia porcellus; experiment: Inhibition of guinea pig ALA at a dose of 1 mg/kg 7 hr after postdosing intraperitoneally; type: functional; conditions: ip, route intraperitoneal; procedure, shortened: as §3
[13] = tested on: Cavia porcellus; experiment: Inhibition of guinea pig ALA at a dose of 1 mg/kg 8 hr after postdosing orally; type: functional; conditions: route oral; procedure, shortened: as §3
[14] = tested on: Rattus norvegicus; experiment: Compound was tested […] for the inhibition of serotonin release in rat peritoneal cell; type: functional
[15] = tested on: Cavia porcellus; experiment: Inhibition of guinea pig ALA at a dose of 1 mg/kg 1 hr after postdosing orally; type: functional; conditions: route oral; procedure, shortened: as §3
[16] = tested on: Rattus norvegicus; experiment: Compound was tested for the inhibition of rat passive cutaneous anaphylaxis (PCA) administered intraperitoneally; type: functional; conditions: ip; procedure, shortened: as §2
[17] = tested on: Rattus norvegicus; experiment: Compound was tested for the inhibition of rat passive cutaneous anaphylaxis (PCA) at 0.37 mg/kg dose ip (1h pretreatment); type: functional; conditions: route intraperitoneal; procedure, shortened: as §2
[18] = tested on: Rattus norvegicus; experiment: Compound was tested for the inhibition of rat passive cutaneous anaphylaxis (PCA) at 10 mg/kg dose ip (1h pretreatment); type: functional; conditions: route intraperitoneal
[19] = tested on: Cavia porcellus; experiment: Percent inhibition at a dose of 1 mg/kg at given time postdosing intraperitoneally 24 h; type: functional; conditions: ip, route intraperitoneal; procedure, shortened: as §3
[20] = tested on: Rattus norvegicus; experiment: Compound was tested for the inhibition of rat passive cutaneous anaphylaxis (PCA) Dose administered intraperitoneally; type: functional; procedure, shortened: as §2
[21] = tested on: Rattus norvegicus; experiment: Compound was tested for percent inhibition, at 1.1 mg/kg administered intraperitoneally against histamine; type: functional; conditions: ip, route intraperitoneal; procedure, shortened: as §2
[22] = tested on: Cavia porcellus; experiment: Percent inhibition at a dose of 1 mg/kg at given time postdosing orally 8 h; type: functional; conditions: route oral; procedure, shortened: as §3
[23] = tested on: Cavia porcellus; experiment: Percent inhibition at a dose of 1 mg/kg at given time postdosing orally 24 h; type: functional; conditions: route oral; procedure, shortened: as §3
[24] = organism: Rattus norvegicus; experiment: Compound was tested for the inhibition of rat passive cutaneous anaphylaxis (PCA) Percent inhibition; type: functional; procedure, shortened: as §2
[25] = tested on: Cavia porcellus; experiment: Percent inhibition at a dose of 1 mg/kg at given time postdosing orally 1 h; type: functional; conditions: route oral; procedure, shortened: as §3
[26] = tested on: Cavia porcellus; experiment: Percent inhibition at a dose of 1 mg/kg at given time postdosing intraperitoneally 1 h; type: functional; conditions: ip, route intraperitoneal; procedure, shortened: as §3
[27] = tested on: Rattus norvegicus; experiment: Compound was tested for percent inhibition, at 1.1 mg/kg administered intraperitoneally against serotonin by Dunnett's test; type: functional; conditions: ip, route intraperitoneal; procedure, shortened: as §2
[28] = tested on: Cavia porcellus; experiment: Percent inhibition at a dose of 1 mg/kg at given time postdosing intraperitoneally 7 h; type: functional; conditions: ip, route intraperitoneal; procedure, shortened: as §3
[29] = tested on: Rattus norvegicus; experiment: Compound was tested […] for the inhibition of serotonin release in rat peritoneal cell
[30] = organism: Cavia porcellus; experiment: Compound was tested for the inhibition of guinea pig active lung anaphylaxis (ALA) Percent inhibition; type: functional; procedure, shortened: as §1
[31] = tested on: Cavia porcellus; experiment: Compound was tested for the inhibition of guinea pig active lung anaphylaxis (ALA) Dose administered intravenously; type: functional; procedure, shortened: as §1

`O=C1Nc2ccccc2Cn2c1cc1ccccc12` showed an inhibition in vivo at 10 mg/kg [1] of 23.2%.

`CN1CCC(=C2c3ccccc3CC(=O)c3sccc32)CC1` [KETOTIFEN] gave an inhibition in vivo at 0.001 mg/kg [2] of 57%, an inhibition in vivo at 3.3 mg/kg [3] of 35.3% and an inhibition in vivo at 1 mg/kg [4] of 82%. For the same compound, the ED50 [5] was 0.002 mg/kg, the inhibition in vivo at 3.3 mg/kg [6] was 92.4% and the inhibition in vivo at 0.37 mg/kg [7] was 64.6%. For the same compound, the inhibition in vivo at 1 mg/kg [8] was 6.5%, the inhibition in vivo at 3.3 mg/kg [9] was 62.5% and the inhibition in vivo at 0.37 mg/kg [10] was 14.8%. The inhibition in vivo at 1 mg/kg [11] was 37%, the inhibition in vivo at 1 mg/kg [12] was 68% and the inhibition in vivo at 1 mg/kg [13] was 73%. The IC50 [14] was 22.9 µM, the inhibition in vivo at 1 mg/kg [15] was 68% and the ED50 [16] was 0.32 mg/kg. It also gave an inhibition in vivo at 0.37 mg/kg [17] of 63.3%.

`c1ccc2c(c1)Cn1c(cc3ccccc31)C(N1CCOCC1)=N2` gave an inhibition in vivo at 10 mg/kg [18] of 0.4%.

`O=c1[nH]c2ccccc2n1CCCN1CCN(C(c2ccccc2)c2ccccc2)CC1` [OXATOMIDE] gave an inhibition in vivo at 1 mg/kg [19] of 10.6%, a Dose [20] of 1.1 mg/kg and an inhibition in vivo at 1.1 mg/kg [21] of 38%. The inhibition in vivo at 1 mg/kg [22] was 45%, the inhibition in vivo at 3.3 mg/kg [3] was 46.5% and the inhibition in vivo at 1 mg/kg [23] was 25%. The Inhibition [24] was 69.1%, the inhibition in vivo at 3.3 mg/kg [6] was 100% and the inhibition in vivo at 1 mg/kg [25] was -5%. For the same compound, the inhibition in vivo at 3.3 mg/kg [9] was 49.3%, the inhibition in vivo at 1 mg/kg [26] was 16% and the inhibition in vivo at 1.1 mg/kg [27] was 35.1%. The inhibition in vivo at 1 mg/kg [28] was 54%, the IC50 [29] was 20.1 µM and the Inhibition [30] was 43%. It also gave an ED50 [16] of 1.2 mg/kg and a Dose [31] of 1 mg/kg.

`CCCCN1CCN(C2=Nc3ccccc3Cn3c2cc2ccccc23)CC1` gave an ED50 [16] of 1.32 mg/kg and an inhibition in vivo at 0.37 mg/kg [17] of 39.9%.

`OC1CCN(C2=Nc3ccccc3Cn3c2cc2ccccc23)CC1` showed an inhibition in vivo at 10 mg/kg [18] of 40.2%.
